From PubChem
Many of the other results were omitted from the sample, so hits are more common in it than they were.
L major viab – Leishmania major promastigote growth inhibition, primary screen | Leishmania major promastigotes, resazurin fluorescence viability | inhibition, % at 10 µM | 9% of 200,000 active;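 further: promastigotes grown with compound for 44 hours at 28 °C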
Diaphorase inh – diaphorase inhibitors and chemical oxidizers, primary screen, counter-screen for diaphorase-coupled primary assays, biochemical, uHTS, resorufin fluorescence; 0.69% of 190,000 active; diaphorase resazurin-to-resorufin fluorescence, NADH, 16 min; bacterial (C. kluyveri) enzyme, not human; inhibition, % at 20 µM; AID 1217, 2008;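 active means primary screen inhibition at 20 µM above a set limit, cut at about 50% in these data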;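 further: plate controls were DMSO with full reaction for no effect and wells lacking NADH for full effect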
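Test system: diaphorase enzyme from Clostridium kluyveri; amount: diaphorase at 0.14 U/mL in enzyme working solution; detection: fluorescence of resorufin formed from resazurin, Ex 544/Em 590 nm; times: reaction incubation of 16 min at room temperature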
Redox H2O2 prof – compounds producing H2O2 with reducing agent – biochemical, NIH compound library profiling, artefact control for MLSCN library redox annotation, primary screen. DTT-dependent redox cycling H2O2, phenol red/HRP absorbance; 100% = 100 µM peroxide control, 0% = buffer. activation, % at 10 µM. 0.03% of 200,000 active. AID 878, 2007;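 active means activation of at least 50% relative to the plate's high and low controls in the primary single-dose screen; inactive means activation below 50%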;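 further: compound incubated with DTT at 0.8 mM final as the reducing agent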
Diaph act CS – compounds boosting diaphorase resazurin reduction – biochemical, uHTS, resorufin fluorescence, counter-screen for diaphorase-coupled primary assays, primary screen; AID 1229, 2008; Diaphorase/resazurin coupled assay, 16 min; stronger effect = higher value; 1 = vehicle wells, 0 = NADH-free wells; activation factor at 20 µM; 0.005% of 190,000 active;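 active means diaphorase activity raised at least twofold by the compound at 20 µM; inactive means activation factor below 2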
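System – purified diaphorase enzyme from Clostridium kluyveri · Input – enzyme 0.07 U/mL final · Also added – final NADH 0.114 mM, resazurin 0.1 mM · Measured by – fluorescence of resorufin, 544 nm excitation, 590 nm emission · Timing – 16 min enzyme reaction, ambient temperature · Measure – resorufin increase flagging diaphorase activators or reducers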
PfGluPho inh – PfG6PD enzyme inhibitors, primary screen, biochemical, fluorescence intensity, uHTS; glucose-6-phosphate dehydrogenase-6-phosphogluconolactonase (Plasmodium falciparum 3D7); PfGluPho enzyme, NADPH resazurin-diaphorase fluorescence; inhibition, % at 20 µM; 0.78% of 350,000 active;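 active means inhibition reaching at least a set limit at 20 µM in the primary screen, cut at about 59% in these data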;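 further: 0% = DMSO wells with substrate and 100% = DMSO wells lacking glucose-6-phosphate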
G6PDH counter – L. mesenteroides G6PDH inhibitors, counter-screen for G6PDH-coupled screening assays, biochemical, Leuconostoc mesenteroides enzyme. glucose-6-phosphate dehydrogenase [Leuconostoc mesenteroides]. Purified L. mesenteroides G6PDH, diaphorase/resazurin coupled fluorescence, 45 min. inhibition, % at 5 µM. 0.12% of 200,000 active. AID 1020, 2008
Numbers without * were called inactive; nt = no result given. Unless noted, no stated cut-off is given here; in the data, active means inhibition above about 50%; inactive means the rest.

SMILES	L major viab	Diaphorase inh	Redox H2O2 prof	Diaph act CS	PfGluPho inh	G6PDH counter
Cc1ccc(NC2C(=O)NC(=O)NC2=O)cc1	nt	nt	nt	nt	30	nt
CCCCCOc1ccc(C(=O)NCC(=O)NCC(=O)OCC)cc1	-4	6	0	0.9	0	8
Fc1ccc(NCc2cccnc2)cc1	82*	11	0	0.9	5	5
O=C(CN(Cc1ccccc1F)C(=O)c1csnn1)NCc1ccc2c(c1)OCO2	nt	nt	nt	nt	-9	nt
Cc1oc2cc(O)cc(C)c2c(=O)c1-c1cnn(-c2ccccc2)c1	4	7	12	0.9	-18	-56
COc1ccc(Cl)cc1C(Nc1cccnc1)c1ccc2cccnc2c1O (stereo not drawn)	62*	7	-1	0.9	-3	8
COCCN(C(=O)c1cc2c(s1)CCC2)c1c(N)n(CC(C)C)c(=O)[nH]c1=O	nt	nt	nt	nt	5	nt
COc1cc(CNCCSc2nnnn2C)cc(Br)c1OCc1ccccc1F	90*	6	0	0.9	-7	-8
CCOC(=O)c1sc(Nc2nc3c(F)cccc3s2)cc1C	78*	-5	0	1	-17	0
N#CCOc1nc(N2CCCCC2)nc(N2CCCCC2)n1	16	6	0	0.9	-1	8
COc1ccc(/C=C2\C(=O)N(Cc3ccc(F)cc3)CC(=O)N2Cc2ccccc2)cc1	95*	19	2	0.8	1	-22
CCN(CC)S(=O)(=O)c1ccc(N2CCN(S(=O)(=O)c3ccc4c(c3)OCCO4)CC2)nc1	79*	25	0	0.7	-15	2
COCCN1CCCC(CNCc2cn(C)nc2-c2ccc(Oc3ccccc3)cc2)C1 (stereo not drawn)	95*	-8	0	1.1	-7	10
CCOc1ccc(C(C)=O)cc1CN1C(=O)NC(C)(C2CC2)C1=O (stereo not drawn)	-6	33	-2	0.7	5	2
OCCN1CCN(CCOc2cccc(Cl)c2)CC1	90*	15	-5	0.8	-2	1
O=C(NCc1ccco1)C1CCCCC1	-6	16	0	0.8	-5	11
CCOC(=O)N1CCN(S(=O)(=O)c2cc(OCC(=O)NC3CCCCC3)c(C)cc2Cl)CC1	64*	17	1	0.8	-9	2
Cc1ccc(NS(=O)(=O)c2ccc3c(c2)c(=O)n(C)c(=O)n3C)cc1F	68*	7	0	0.9	-12	2
Cc1ccc(C(=O)c2ccccc2C(=O)OCC(=O)Nc2ccc(SC(F)F)cc2)cc1	66*	14	nt	0.9	26	6
Cc1ccc(S(=O)(=O)CCC(=O)NCc2ccccc2)cc1	57*	11	nt	0.9	2	12
CC(NC(=O)C12CC3CC(CC(C3)C1)C2)C(=O)N/N=C/C1=C(N2CCOCC2)C(=C\c2ccccc2)/CC1 (stereo not drawn)	100*	18	0	0.8	22	6
O=C(Nc1nnc(-c2cccnc2)o1)c1cccc(Cl)c1	55*	1	1	1	-26	3
CCOCCCNC(=O)/C(C#N)=C/c1ccc(Cl)c([N+](=O)[O-])c1	100*	-6	-3	1.1	25	14
O=S(=O)(Nc1ccc(Br)cc1)c1cccc(NC(=S)NCCN2CCOCC2)c1	nt	nt	nt	nt	10	nt
COCCn1c(SCC(=O)N(C)c2ccccc2)nc2c([nH]c3ccccc32)c1=O	nt	nt	nt	nt	1	nt
SMILES	L major viab	Diaphorase inh	Redox H2O2 prof	Diaph act CS	PfGluPho inh	G6PDH counter
Clc1cccc(C[n+]2cc(-c3ccccc3)n3c2CCC3)c1	99*	12	0	0.9	-18	-1
Nn1c(Cc2cccc3ccccc23)nnc1SCCOc1ccc(F)cc1	5	25	-1	0.7	2	-6
O=C(Nc1ccncc1)c1cn(-c2ccccc2)nc1-c1cccs1	95*	8	0	0.9	-12	4
Cc1cccc(N=C2NC(=O)/C(=C3/C(=O)N(C)c4ccccc43)S2)c1C	68*	18	2	0.8	-5	2
COc1ccccc1C(=O)NC(=O)COC(=O)CCS(=O)(=O)c1ccc(C)cc1	nt	nt	nt	nt	4	nt
O=C(Nc1nnc(C2=COCCO2)o1)c1cccc([N+](=O)[O-])c1	nt	nt	nt	nt	3	nt
CN(C(=O)COC(=O)c1cc([N+](=O)[O-])ccc1Cl)c1ccccc1	nt	nt	nt	nt	-11	nt
COCCn1c(N)c(Sc2ccccc2[N+](=O)[O-])c(=O)[nH]c1=O	nt	nt	nt	nt	-14	nt
CCOc1ccccc1NC(=O)CSc1nnc(-c2ccccc2Cl)n1Cc1ccco1	51*	15	3	0.9	-10	2
COc1ccc(-c2cn3cccnc3n2)cc1F	80*	10	0	0.9	7	5
CCn1c(SCC(=O)Nc2ccc3c(c2)c2ccccc2n3CC)nnc1-c1ccco1	72*	28	0	0.7	76*	-4
Cc1cccn2c(=O)c(C=O)c(N3CCSCC3)nc12	nt	nt	nt	nt	-16	nt
CCOc1ccccc1OCCOCCOc1c(Cl)cccc1Cl	34	11	0	0.9	7	-7
Cc1ccc(NC(=S)N(CCCN2CCOCC2)Cc2ccco2)cc1	4	5	-2	0.9	-1	-4
CCc1c(C)[nH]c2ccc(OC)cc2c1=S	3	26	0	0.7	67*	16
Cc1c(NC(=O)c2ncn[nH]2)cccc1-c1nc2ccccc2s1	100*	-2	0	1	-12	-9
O=C(Nc1ccon1)C12CC3CC(C1)CC(n1cnc([N+](=O)[O-])n1)(C3)C2	62*	-16	0	1.2	-16	-3
c1ccc2c(-c3cn4ccccc4n3)c[nH]c2c1	3	14	0	0.9	nt	10
Cc1cc(C)nc(SCCn2c(N(C)Cc3ccccc3)nc3c2c(=O)n(C)c(=O)n3C)n1	78*	-1	2	1	-2	6
COc1ccc(Sc2nnc(Cc3ccccc3)c3ccccc23)cc1	85*	18	2	0.8	4	9
CC(O)(CS(=O)(=O)Cc1ccc(Cl)cc1)C(=O)Nc1cccc(C(F)(F)F)c1 (stereo not drawn)	1	12	-2	0.9	6	5
